Series [1] is described as follows: Stability in Sprague-Dawley rat liver microsomes assessed as remaining compound […] up to 60 mins in presence of NADPH by LC-MS/MS analysis. Format: ADME, Microsome. As to conditions: read-out: Stabilty.
In series [2] the test system is 3T3-L1. In words: Activation of AMPK pathway in adipogenic cocktail-induced mouse 3T3-L1 cells assessed as increase in AMP to ATP ratio at 1 uM after 24 hrs. Type of series: cell-based. As to conditions: filed as activator.
In series [3] the test system is 3T3-L1. In words: Activation of AMPK pathway in mouse 3T3-L1 cells assessed as increase in number of mitochondria copy at 1 uM after 24 hrs by mito-tracker staining based Confocal microscopic method. As to conditions: filed as activator. An outline of the steps: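 3T3-L1 cells grown in DMEM with 10% FBS at 37 °C and 5% CO2. After treatment, cells were stained for 30 min at 37 °C in the dark with 1 µM Mito-Tracker plus Hoechst 33342 (1:1000) and imaged by confocal microscopy (excitation 633 and 405 nm). Mitochondrial copy number was also taken as the mtDNA/nDNA ratio by PCR (cytochrome C versus 18S rRNA).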

Series [4] relates to 3T3-L1. In words: Lipid lowering activity in mouse 3T3-L1 cells assessed as adipogenic cocktail-induced triglyceride levels at 1 uM after 3 days by GPO-POD assay relative to control. Type of series: functional. As to conditions: time 3 day. A digest of the protocol:
(§1)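 3T3-L1 cells were differentiated (cocktail on days 0–3, insulin thereafter) with 1 µM compound present during defined windows (days 0–3, 3–6, 6–9, or 0–3/0–6/0–9). TG was measured at day 9 by GPO-POD after Triton X-100 lysis and sonication. TG was normalized to BCA protein and expressed as % of differentiated control.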

The test system of series [5] is 3T3-L1. The series can be described thus: Lipid lowering activity in mouse 3T3-L1 cells assessed as adipogenic cocktail-induced triglyceride levels at 1 uM after 3 to 6 days by GPO-POD assay relative to control. Format: functional. Conditions: time 3-6 day. An outline of the steps:
as §1

Series [6] deals with 3T3-L1. In words: Inhibition of mouse 3T3-L1 cells adipocyte differentiation assessed as reduction in adipogenic cocktail-induced C/EBPalpha protein expression at 0.3 to 1 uM after 24 hrs by Western blot analysis. Format: functional, cell-based. As to conditions: dose 0.3-1 µM. An outline of the steps:
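3T3-L1 preadipocytes were exposed to adipogenic cocktail with compound (0.3 or 1 µM) and harvested on day 1. Lysates were resolved by SDS-PAGE, immunoblotted (primary antibody overnight at 4 °C, HRP secondary) and quantified by densitometry normalized to actin.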

Series [7] relates to 3T3-L1. In words: Activation of AMPK pathway in adipogenic cocktail-induced mouse 3T3-L1 cells assessed as decrease in ATP level at 0.3 to 1 uM after 24 hrs. Format: cell-based. As to conditions: filed as activator, dose 0.3-1 µM. A digest of the protocol: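 Confluent 3T3-L1 pre-adipocytes exposed to adipogenic cocktail (0.5 mM IBMX, 100 ng/mL dexamethasone, 2 µg/mL insulin) with compound at 0.3 or 1 µM for 24 h. ATP quantified with a commercial luminescent kit and normalized to protein.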

Series [8] relates to Mus musculus. In words: Antiobesity activity in high fat diet-induced obese C57BL/6J mouse model assessed as decrease in lean mass at 20 mg/kg, ip administered for every other days for 6 weeks. Format: functional, organism-based.
For series [9], the system named is Mus musculus. The series can be described thus: Antiobesity activity in high fat diet-induced obese C57BL/6J mouse model assessed as decrease in size of adipocytes at 20 mg/kg, ip administered for every other days for 6 weeks by H and E staining based assay. Format: functional, organism-based.
Series [10] in a line: Toxicity in ip dosed C57BL/6J mouse administered for every other days for 6 weeks. Format: organism-based. Conditions: in vivo. An outline of the steps: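 Male C57BL/6J mice (7–8 weeks) were fed an HFC diet (60% fat, 1% cholesterol) from week 1 and given 20 mg/kg i.p. every other day for 6 weeks from week 9, in saline with 10% ethanol and 10% castor oil, against a vehicle group. At the end, after a 6 h fast under ketamine/xylazine, plasma was taken for auto-analyzer ALT, AST, TBIL, ALB, BUN and creatinine, and tissues were weighed.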

Series [11] relates to Mus musculus. The series can be described thus: Anti-hyperglycemic activity in high fat diet-induced obese C57BL/6J mouse model assessed as decrease in blood glucose level at 20 mg/kg, ip. Type of series: functional, organism-based. Conditions: time hrs <=24, TDE = time-dependent effect. A digest of the protocol: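 C57BL/6J mice fed HFC diet (60% fat, 1% cholesterol). Single i.p. injection of saline or compound at 20 mg/kg. Blood glucose measured with a glucose monitor at 0, 0.5, 1, 2, 4, 8, 12 and 24 h.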

The subject of series [12] is Mus musculus. In words: Antiobesity activity in high fat diet-induced obese C57BL/6J mouse model assessed as decrease in AUC of GTT at 20 mg/kg, ip administered for every other days for 3 weeks by GTT method. Type of series: functional, organism-based. An outline of the steps: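 Male C57BL/6J mice on HFC diet dosed i.p. For GTT, after 3 weeks of treatment: 6 h fast, then i.p. glucose 2 g/kg. For ITT, after 6 weeks: 6 h fast, then i.p. insulin 0.4 U/mouse. Tail-vein glucose measured at 0, 15, 30, 60 and 120 min; AUC calculated.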

Series [13] is described as follows: Half life in Sprague-Dawley rat at 2 mg/kg, iv up to 24 hrs by LC-MS/MS analysis. As to conditions: in vivo. Format: ADME, organism-based. An outline of the steps:
(§2)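 Male SD rats (180–220 g, n = 3) received compound in ethanol/saline (5:95), either intravenously at 2 mg/kg or intragastrically at 5 mg/kg. Plasma was sampled at 0, 0.5, 1, 2, 4, 8, 12 and 24 h. Concentrations were measured by LC-MS/MS, and PK parameters were calculated from the concentration–time data.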

Series [14] in a line: MRT(0 to infinity) in Sprague-Dawley rat at 2 mg/kg, iv up to 24 hrs by LC-MS/MS analysis. Type of series: ADME, organism-based. As to conditions: in vivo. A digest of the protocol:
as §2

Series [15] deals with Mus musculus. The series can be described thus: Antiobesity activity in high fat diet-induced obese C57BL/6J mouse model assessed as ALT level at 20 mg/kg, ip administered for every other days for 6 weeks by auto-analyzer method (reference value: 231.9 +/- 18.5 U/L). Format: functional. An outline of the steps: (§3)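 Male C57BL/6J mice (7–8 weeks) fed HFC diet (60% fat, 1% cholesterol) for up to 14 weeks. From week 9, given 20 mg/kg i.p. every other day for 6 weeks in saline with 10% ethanol and 10% castor oil, or vehicle. Body weight and food intake recorded daily. At end, mice fasted 6 h, anesthetized, and blood collected into EDTA. Plasma chemistry run on an auto-analyzer; insulin by ultra-sensitive ELISA.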

Series [16] has as its system Mus musculus. The series can be described thus: Antiobesity activity in high fat diet-induced obese C57BL/6J mouse model assessed as total bilirubin level at 20 mg/kg, ip administered for every other days for 6 weeks by auto-analyzer method (reference value: 1.3 +/- 0.12 mM). Format: functional.
For series [17], the system named is Mus musculus. The series can be described thus: Antiobesity activity in high fat diet-induced obese C57BL/6J mouse model assessed as blood urea nitrogen level at 20 mg/kg, ip administered for every other days for 6 weeks by auto-analyzer method (reference value: 14.6 +/- 1.4 mM). Format: functional.
The subject of series [18] is Mus musculus. In words: Antiobesity activity in high fat diet-induced obese C57BL/6J mouse model assessed as free fatty acid level at 20 mg/kg, ip administered for every other days for 6 weeks by auto-analyzer method (reference value: 1668.5 +/- 144.6 uM). Type of series: functional. An outline of the steps: as §3
Series [19] deals with Mus musculus. In words: Antiobesity activity in high fat diet-induced obese C57BL/6J mouse model assessed as TG level at 20 mg/kg, ip administered for every other days for 6 weeks by auto-analyzer method (reference value: 1.2 +/- 0.02 mM). Format: functional. A digest of the protocol:
as §3

The test system of series [20] is Mus musculus. The series can be described thus: Antiobesity activity in high fat diet-induced obese C57BL/6J mouse model assessed as insulin level at 20 mg/kg, ip administered for every other days for 6 weeks by ELISA (reference value: 3.5 +/- 0.6 ng/ml). Type of series: functional. A digest of the protocol:
as §3
(An ELISA detects its analyte on a solid surface through an enzyme-linked reagent.)

Structures are written as SMILES. Active and inactive are the calls of the source. The calls are words filed in the database; no cut-off is given here.

One may read the LD50 as the dose at which mortality reaches 50%. Low readings indicate a more toxic substance, high ones a less toxic substance. The term half-life denotes how long it takes for the measured level to halve. High values mean slow decline, low ones rapid decline. Broadly, the MRT inf is the average time that molecules of a dose stay in the body.

Take `CN(C)CCCNc1nc(-c2[nH]c3ccccc3c2C=O)nc2ccccc12`: the remaining at 1 h in [1] amounted to 71%. Also, the result in [2] and in series [3] was Active.

Turning to `COc1ccc2[nH]c(-c3nc(NCCCCN4CCCC4)c4ccccc4n3)c(C=O)c2c1`, in series [1], the remaining at 1 h was 80.7%. The Activity in series [4] is 74.2%; in series [5], 61.8%; in [11], “Tde”; in [15], 52 U/L; in series [16] it was 0.9 mmol; in [17] it was 11.5 mM. The values for the Activity in [18], in series [19] and in series [20] were 694.4 µM, 0.92 mM and 2.2 ng/mL, respectively. Moreover, in [6], the inhibition result was “Active”. Besides, the result in series [7], in series [3], in series [8], in series [9] and in series [12] was Active. Moreover, in series [10], the LD50 at 1008 h is 500 mg/kg. The half-life in [13] is 4.4 h. Further, in series [14], the MRT inf was determined as 5.7 h.

(Values after ChEMBL document CHEMBL4732044, “Discovery of a promising agent IQZ23 for the treatment of obesity and related metabolic disorders” (Eur J Med Chem, 2020).)
